Experimental data pooled from the literature.
Lines come from different studies, so protocols differ.
Target: Serine/threonine-protein kinase NLK (NLK, Homo sapiens, UniProt Q9UBE8)
Residues used in one study (Q9UBE8 1-527): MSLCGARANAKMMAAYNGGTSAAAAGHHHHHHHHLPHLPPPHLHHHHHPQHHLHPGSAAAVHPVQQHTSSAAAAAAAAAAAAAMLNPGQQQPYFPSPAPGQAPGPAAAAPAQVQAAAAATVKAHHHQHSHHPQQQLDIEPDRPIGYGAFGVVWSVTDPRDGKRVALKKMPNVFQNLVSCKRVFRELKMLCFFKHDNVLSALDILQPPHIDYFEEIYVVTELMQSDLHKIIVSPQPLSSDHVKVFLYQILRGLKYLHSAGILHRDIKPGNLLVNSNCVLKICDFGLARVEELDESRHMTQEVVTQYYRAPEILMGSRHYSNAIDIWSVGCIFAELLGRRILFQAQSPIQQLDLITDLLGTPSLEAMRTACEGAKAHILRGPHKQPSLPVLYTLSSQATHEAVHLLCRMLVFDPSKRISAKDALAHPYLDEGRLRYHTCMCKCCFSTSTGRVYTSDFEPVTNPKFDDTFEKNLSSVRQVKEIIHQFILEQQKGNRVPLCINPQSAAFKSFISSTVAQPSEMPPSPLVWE

CNC(=O)Nc1ccc2c(c1)CC[C@@]21OC(=O)N(CC(=O)N(Cc2ccc(F)cc2)[C@@H](C)C(F)(F)F)C1=O — remaining binding (binding; competition with immobilised ligand; 1 µM): 82%
O=C(Nc1cnn(-c2csc(C(=O)NC3COC3)c2)c1)Nc1ccccc1Cl — remaining activity (enzyme activity; inhibitor; 5 µM): 99.5%
Cc1ccc(NC(=O)c2ccc(C)c(C(F)(F)F)c2)cc1C#Cc1nn(C2CCC(O)CC2)c2ncnc(N)c12 (stereo not shown) — remaining signal (cell-free assay; 10 µM): 82%
CCN(CC)CCNC(=O)c1c(C)[nH]c(/C=C2\C(=O)Nc3ccc(F)cc32)c1C — inhibition (enzyme activity; inhibitor; 0.3 µM): -7%
CCCOc1ccc(OC)c(F)c1C(=O)c1ccc(C(=O)N[C@@H]2CNC[C@H]2NC(=O)c2ccc3[nH]ncc3c2)cc1 — remaining activity (enzyme activity; inhibitor; 10 µM): 59%
Cn1cncc1C1=CN(c2ncnc3[nH]cnc23)CCS1 — inhibition (enzyme activity; inhibitor; radiometric; 2 µM): 43%
CSc1cccnc1N1CCN(Cc2nc3ccccc3[nH]2)CC1 — remaining binding (binding; competition with immobilised ligand; 1 µM): 100%
CCCS(=O)(=O)Nc1ccc(F)c(C(=O)c2c[nH]c3ncc(-c4ccc(Cl)cc4)cc23)c1F — inhibition (enzyme activity; inhibitor; 1 µM): < 10%
CC(C)(O)[C@H]1CC[C@H](Nc2ccc3ncc(-c4cccc(C(F)(F)F)c4)n3n2)CC1 — remaining activity (enzyme activity; inhibitor; 1 µM): 93.3%
Cc1cnc(NC2CCOCC2)nc1-n1cnc(C(=O)NC(CN)c2cc(F)cc(Cl)c2)c1 (stereo not shown) — remaining activity (enzyme activity; inhibitor; radiometric; 1 µM): 47%
Cc1ccc(Nc2nccc(N(C)c3ccc4c(C)n(C)nc4c3)n2)cc1S(N)(=O)=O — inhibition (enzyme activity; inhibitor; 10 µM): 67%
Nc1ncnc2occ(-c3ccc(NC(=O)Nc4cc(C(F)(F)F)ccc4F)cc3)c12 — remaining signal (cell-free assay; 20 µM): 19%
O=C(Nc1cnn(-c2csc(C(=O)NC3COC3)c2)c1)Nc1c(F)cccc1Cl — remaining activity (enzyme activity; inhibitor; 5 µM): 87.4%
COc1cc(-c2cn(C3CCc4c(F)cccc4N(CC(F)(F)F)C3=O)nn2)ccc1-n1cnc(C)c1 (stereo not shown) — remaining binding (cell-free assay; competition with immobilised ligand; 1 µM): 100%
N#CCCc1ccc2c(c1)-c1[nH]c3ccc([N+](=O)[O-])cc3c1CC(=O)N2 — remaining signal (cell-free assay; 0.5 µM): 89.7%
O=C(NCCCC1CCCCC1)c1ccc(CNC(=O)c2cnn(-c3ccccc3)c2C(F)(F)F)cc1 — remaining binding (cell-free assay; competition with immobilised ligand; 0.1 µM): 100%
CN1CC(Oc2cnc(C#N)cc2-c2ccn3nc(NC(=O)C4CC4)cc3c2)C1 — inhibition (enzyme activity; inhibitor; 1 µM): 10%
C[C@H](c1ccnc(Nc2nc3ccc(-c4cc(N(C)C)ncn4)cc3[nH]2)c1)N1CCN(C(=O)CC(F)(F)F)CC1 — remaining binding (cell-free assay; competition with immobilised ligand; 0.1 µM): 88%
CC(C)(C)c1nc2c(s1)c1nc(N)ncc1c1ccc(NS(=O)(=O)c3c(F)cccc3F)c(F)c12 — remaining activity (enzyme activity; inhibitor; radiometric; 1 µM): 91%
